# Experimental data: publication PMC2834294 (Chemistry & biology, 2010)
# Entries after “also recorded” stand apart in the source; their conditions may differ.
# Assays:
# Type in all cases: cell-based
# TRPML3 [1] = biological target: T1, TRPML3 (Homo sapiens, UniProt Q8TDD5); assay: Fura-2 calcium imaging, HEK293 cells transiently expressing TRPML3; conditions: for ⊗F340/F380 (TRPML3): 10 µM compound, mean ±SEM (n≥3); for kinetics of intracellular calcium increase: TRPML3-transfected HEK293 cells
# T1 sequence (Q8TDD5 1-553): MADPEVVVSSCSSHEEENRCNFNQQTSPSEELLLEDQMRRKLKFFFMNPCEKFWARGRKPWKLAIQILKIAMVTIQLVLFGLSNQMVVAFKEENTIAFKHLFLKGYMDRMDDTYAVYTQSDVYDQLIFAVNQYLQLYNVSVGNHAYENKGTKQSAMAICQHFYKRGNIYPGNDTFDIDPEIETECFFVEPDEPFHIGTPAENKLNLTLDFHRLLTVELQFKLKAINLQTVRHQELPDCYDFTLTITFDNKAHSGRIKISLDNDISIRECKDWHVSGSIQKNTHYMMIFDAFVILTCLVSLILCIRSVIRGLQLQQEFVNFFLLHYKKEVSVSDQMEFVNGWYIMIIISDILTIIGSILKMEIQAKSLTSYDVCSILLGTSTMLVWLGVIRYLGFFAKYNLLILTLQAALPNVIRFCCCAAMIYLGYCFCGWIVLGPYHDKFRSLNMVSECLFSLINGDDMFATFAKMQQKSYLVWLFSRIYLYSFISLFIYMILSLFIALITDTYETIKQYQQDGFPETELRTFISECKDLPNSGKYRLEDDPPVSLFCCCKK
# How it was run: (§1)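 HEK293 cells were transiently transfected (Genejammer) with the human channel construct or YFP control and measured 24 h later. Cells on glass coverslips were loaded with 4 µM fura-2-AM in bath solution (mM: 138 NaCl, 6 KCl, 2 MgCl2, 2 CaCl2, 10 HEPES, 5.5 D-glucose; pH 7.4). Compounds were applied at 10 µM and the F340/F380 ratio recorded. Values are mean ± SEM, n≥3.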
# [2] = system: YFP-expressing HEK293 cells; assay: Fura-2 calcium imaging, YFP-expressing HEK293 cells; conditions: mean ±SEM (n≥3)
# How it was run: as §1
# [3] = biological target: T2, TRPML3 coexpressed with TRPML1 (Homo sapiens, UniProt Q8TDD5); assay: Calcium imaging, HEK293 cells coexpressing TRPML3 with TRPML1; conditions: 10 µM
# T2 sequence (Q8TDD5 1-553): T1 sequence (Q8TDD5 1-553)
# How it was run: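 Human TRPML3 and TRPML1 were transiently coexpressed in HEK293 cells (Genejammer) and imaged 24 h post-transfection. Cells on glass coverslips were loaded with 4 μM fura-2-AM in bath solution (mM: 138 NaCl, 6 KCl, 2 MgCl₂, 2 CaCl₂, 10 HEPES, 5.5 D-glucose, pH 7.4) and read on a monochromator imaging system. Test compound was 10 μM. Mean ± SEM, n≥3 independent experiments, 20–30 cells each.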
# TRPML3 [4] = biological target: T1, TRPML3; conditions: HEK293, read-out: Max % Activation (TRPML3)
# How it was run: (§2)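 HEK293 lines stably expressed YFP-fused human TRPML3 or zebrafish TRPN1 (G418 0.8 mg/ml, twice subcloned) and were plated at 1,500 cells/well for 23 h at 37 °C. After Fluo-8 loading (1 h 37 °C, 30 min RT), a 5 s basal read and 120 s post-addition read were taken. Max/basal ratios were normalized to DMSO and carbachol (87 µM).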
# TRPML3 [5] = biological target: T1, TRPML3; assay: Whole-cell patch-clamp, HEK293 cells transiently transfected with TRPML3; conditions: for nA/pF (-80 mV) (TRPML3): current density at −80 mV, 10 µM in standard bath solution, mean ±SEM (n≥3); for average current density relative to constitutively active TRPML3 A419P: whole-cell, −80 mV
# How it was run: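 Whole-cell patch clamp was done on HEK293 cells 24 h after transient transfection with human TRPML3 or YFP; constitutively active TRPML3(A419P) cells served as positive control. Bath solution (mM): 138 NaCl, 5.4 KCl, 2 MgCl2, 2 CaCl2, 10 HEPES, 10 d-glucose; pH 7.4. Pipette solution (mM): 140 CsCl, 10 HEPES, 3 ATP-Na, 1 BAPTA, 2 MgCl2; pH 7.2. Compounds at 10 µM were perfused. Capacitance-normalized current at −80 mV is reported as mean ± SEM, n≥3.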
# TRPML3 [6] = biological target: T1, TRPML3; assay: Excised; conditions: patches held at −80 mV
# danio rerio TRPN1 = danio rerio TRPN1 (Danio rerio, UniProt Q7T1G6); conditions: for Emax: HEK293, read-out: Max % Activation (Control)
# How it was run: as §2
# TRPML2 = biological target: T3, TRPML2 (Homo sapiens, UniProt Q8IZK6); assay: Fura-2 calcium imaging, HEK293 cells expressing TRPML2; conditions: 10 µM
# T3 sequence (Q8IZK6 1-566): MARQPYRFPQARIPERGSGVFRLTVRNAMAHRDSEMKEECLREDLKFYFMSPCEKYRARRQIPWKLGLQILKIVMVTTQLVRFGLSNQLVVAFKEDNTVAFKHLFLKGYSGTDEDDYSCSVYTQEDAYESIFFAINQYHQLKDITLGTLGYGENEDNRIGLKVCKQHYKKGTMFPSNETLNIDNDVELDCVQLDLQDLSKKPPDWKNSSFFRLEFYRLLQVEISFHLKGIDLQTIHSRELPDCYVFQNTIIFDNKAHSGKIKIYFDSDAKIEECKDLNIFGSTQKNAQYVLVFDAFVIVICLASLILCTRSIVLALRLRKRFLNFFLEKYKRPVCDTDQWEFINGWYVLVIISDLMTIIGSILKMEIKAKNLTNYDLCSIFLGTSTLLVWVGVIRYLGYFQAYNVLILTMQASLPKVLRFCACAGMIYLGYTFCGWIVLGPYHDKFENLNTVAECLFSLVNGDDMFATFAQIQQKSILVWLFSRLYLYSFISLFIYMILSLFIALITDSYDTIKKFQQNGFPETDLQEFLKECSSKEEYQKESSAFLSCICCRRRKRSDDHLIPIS
# How it was run: as §1
# TRPML3 [7] = biological target: T1, TRPML3; assay: Whole-cell patch-clamp with intracellular application; conditions: for response to intracellular application (infusion): whole-cell, −80 mV
# TRPML1(NC) = TRPML1(NC) (Homo sapiens, UniProt Q9GZU1); assay: Fura-2 calcium imaging, HEK293 cells expressing TRPML1; conditions: 10 µM, plasma membrane-localized TRPML1 variant
# How it was run: as §1
# Chain of danio rerio TRPN1 (Q7T1G6 1-1614): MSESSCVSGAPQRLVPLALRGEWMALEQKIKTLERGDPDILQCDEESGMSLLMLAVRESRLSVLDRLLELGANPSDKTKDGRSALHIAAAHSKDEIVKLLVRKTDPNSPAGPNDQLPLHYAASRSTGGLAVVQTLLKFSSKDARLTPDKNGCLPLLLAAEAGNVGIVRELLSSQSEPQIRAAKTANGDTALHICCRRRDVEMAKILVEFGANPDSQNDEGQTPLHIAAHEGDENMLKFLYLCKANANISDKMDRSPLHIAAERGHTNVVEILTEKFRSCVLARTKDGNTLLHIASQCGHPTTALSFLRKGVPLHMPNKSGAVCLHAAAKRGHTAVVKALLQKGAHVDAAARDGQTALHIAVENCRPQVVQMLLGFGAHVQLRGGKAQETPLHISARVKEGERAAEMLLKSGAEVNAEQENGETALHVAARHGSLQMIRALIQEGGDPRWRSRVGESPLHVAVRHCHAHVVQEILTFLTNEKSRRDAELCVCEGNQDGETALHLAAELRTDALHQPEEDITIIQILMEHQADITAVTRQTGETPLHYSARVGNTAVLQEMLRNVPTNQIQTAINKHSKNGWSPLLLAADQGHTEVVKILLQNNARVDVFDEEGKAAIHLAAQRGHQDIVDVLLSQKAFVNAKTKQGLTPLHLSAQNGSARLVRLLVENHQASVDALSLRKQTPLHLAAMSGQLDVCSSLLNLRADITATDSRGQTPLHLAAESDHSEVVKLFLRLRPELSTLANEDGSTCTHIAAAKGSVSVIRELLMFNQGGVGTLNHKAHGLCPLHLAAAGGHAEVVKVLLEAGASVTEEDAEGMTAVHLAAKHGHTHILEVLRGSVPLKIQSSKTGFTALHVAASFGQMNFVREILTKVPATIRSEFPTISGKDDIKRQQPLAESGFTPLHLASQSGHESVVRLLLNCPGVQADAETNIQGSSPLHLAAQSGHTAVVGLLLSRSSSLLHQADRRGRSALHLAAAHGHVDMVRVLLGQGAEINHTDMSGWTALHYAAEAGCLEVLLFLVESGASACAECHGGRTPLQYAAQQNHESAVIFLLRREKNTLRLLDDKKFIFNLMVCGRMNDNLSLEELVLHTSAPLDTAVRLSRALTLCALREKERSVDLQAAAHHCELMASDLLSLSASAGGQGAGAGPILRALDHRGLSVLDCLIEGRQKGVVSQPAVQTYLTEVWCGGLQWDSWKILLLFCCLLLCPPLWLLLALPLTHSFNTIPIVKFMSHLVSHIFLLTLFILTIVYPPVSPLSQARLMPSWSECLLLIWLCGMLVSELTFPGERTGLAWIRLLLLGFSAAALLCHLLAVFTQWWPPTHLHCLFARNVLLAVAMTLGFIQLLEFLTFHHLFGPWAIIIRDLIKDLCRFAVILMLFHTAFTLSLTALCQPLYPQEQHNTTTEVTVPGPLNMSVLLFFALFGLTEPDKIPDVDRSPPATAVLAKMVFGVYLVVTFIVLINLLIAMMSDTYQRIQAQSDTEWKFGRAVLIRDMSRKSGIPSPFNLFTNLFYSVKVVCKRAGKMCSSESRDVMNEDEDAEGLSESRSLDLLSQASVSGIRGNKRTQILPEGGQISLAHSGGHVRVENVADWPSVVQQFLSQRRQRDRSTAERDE
# Chain of TRPML1(NC) (Q9GZU1 17-572 limits assumed): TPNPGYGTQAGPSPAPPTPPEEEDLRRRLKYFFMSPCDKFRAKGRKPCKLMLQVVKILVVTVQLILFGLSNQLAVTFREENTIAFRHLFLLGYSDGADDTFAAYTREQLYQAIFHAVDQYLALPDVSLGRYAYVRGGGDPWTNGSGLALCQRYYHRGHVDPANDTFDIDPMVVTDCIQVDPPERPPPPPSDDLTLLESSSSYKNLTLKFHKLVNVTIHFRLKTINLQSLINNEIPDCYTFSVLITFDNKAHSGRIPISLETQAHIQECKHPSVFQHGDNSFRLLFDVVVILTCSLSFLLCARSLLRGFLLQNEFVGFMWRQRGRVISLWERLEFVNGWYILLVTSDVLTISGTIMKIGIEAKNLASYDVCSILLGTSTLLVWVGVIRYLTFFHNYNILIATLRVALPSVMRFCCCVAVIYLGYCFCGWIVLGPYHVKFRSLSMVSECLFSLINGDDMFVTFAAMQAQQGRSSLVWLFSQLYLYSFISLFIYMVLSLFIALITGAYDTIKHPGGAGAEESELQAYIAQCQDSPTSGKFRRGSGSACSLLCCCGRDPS
⊗F340/F380 (TRPML3) (TRPML3 [1]),Emax (TRPML3 [4]),nA/pF (-80 mV) (TRPML3) (TRPML3 [5]),TRPML3 activity in excised patches (TRPML3 [6]),EC50 (danio rerio TRPN1),Emax (danio rerio TRPN1),intracellular calcium response in TRPML3-transfected cells (TRPML3 [1]),TRPML3 activation in whole-cell patch-clamp (TRPML3 [5]; control compound),response in HEK293 cells expressing TRPML2 (TRPML2),cell membrane permeability (TRPML3 [7]; inferred from intracellular infusion experiment),SMILES,⊗F340/F380 (Control) [2],calcium imaging response when TRPML1 was coexpressed with TRPML3 [3],average current density relative to constitutively active TRPML3 A419P (TRPML3 [5]),kinetics of intracellular calcium increase (TRPML3 [1]),response to intracellular application (infusion) (TRPML3 [7]),activation of mutant TRPML1(NC) isoform (TRPML1(NC))
0.93 ±0.07,174 ± 1%,−0.37 ±0.08 nA/pF,markedly increased TRPML3 activity,> 29.9 µM,1 ± 1%,–,–,–,–,"O=S(=O)(Nc1ccccc1N1CCOCC1)c1ccc(Cl)s1 [SF-23, 5-chloro-N-(2-morpholin-4-ylphenyl)thiophene-2-sulfonamide]",0.005 ±0.005,strong reduction of the calcium imaging responses,comparable to average current densities obtained from cells expressing the constitutively active varitint-waddler mutant isoform A419P,–,–,–
–,–,–,–,–,–,did not elicit any responses,did not activate TRPML3,–,–,"CCCN(CCC)S(=O)(=O)c1ccc(C(=O)O)cc1 [probenicid, 4-(dipropylsulfamoyl)benzoic acid, reference compound]",–,–,–,–,–,–
0.99 ±0.07,138 ± 12%,−0.42 ±0.07 nA/pF,–,> 29.9 µM,12 ± 1%,–,–,elicited responses,–,"Cc1ccc(N2CCN(S(=O)(=O)N3CCCCC3)CC2)c(C)c1 [SF-41, 1-(2,4-dimethylphenyl)-4-piperidin-1-ylsulfonylpiperazine]",0.015 ±0.001,–,Stronger responses,much more rapid increase than the other compounds,–,–
0.72 ±0.05,135 ± 20%,−0.14 ±0.02 nA/pF,–,> 29.9 µM,8 ± 1%,–,–,–,–,"Cc1ccc(S(=O)(=O)n2nccc2-c2c(-c3ccc(Cl)cc3)noc2C)cc1 [SF-11, 3-(4-chlorophenyl)-5-methyl-4-[2-(4-methylphenyl)sulfonylpyrazol-3-yl]-1,2-oxazole]",–,–,–,–,elicited responses when applied intracellularly,–
0.52 ±0.05,119 ± 5%,−0.02 ±0.01 nA/pF,–,> 29.9 µM,2 ± 1%,–,–,–,–,"CCOc1ccc(S(=O)(=O)N2CCCCC2)c(C)c1C [SF-32, 1-(4-ethoxy-2,3-dimethylphenyl)sulfonylpiperidine]",–,–,–,–,–,–
0.62 ±0.05,138 ± 21%,–,–,> 29.9 µM,1%,–,–,elicited responses,–,"Cc1ccccc1S(=O)(=O)c1c(C)cc(C)n(C(C)C)c1=O [SF-81, 4,6-dimethyl-3-(2-methylphenyl)sulfonyl-1-propan-2 ylpyridin-2-one]",–,–,comparable to average current densities obtained from cells expressing the constitutively active varitint-waddler mutant isoform A419P,–,–,–
1.00 ±0.07,156 ± 16%,−0.24 ±0.06 nA/pF,markedly increased TRPML3 activity,> 29.9 µM,1%,–,–,–,not cell permeable,"O=S(=O)(Nc1ccccc1N1CCCCC1)c1ccc(Cl)s1 [SF-22, 5-chloro-N-(2-piperidin-1-ylphenyl)thiophene-2-sulfonamide]",–,strong reduction of the calcium imaging responses,comparable to average current densities obtained from cells expressing the constitutively active varitint-waddler mutant isoform A419P,–,did not elicit a response when infused into the cells,able to activate this channel; also recorded: can be activated by compound SF-22
0.65 ±0.10,119 ± 21%,−0.06 ±0.02 nA/pF,–,> 29.9 µM,2 ± 1%,–,–,–,–,"CCCOc1cc(C)c(Cl)cc1S(=O)(=O)N(CC)CC [SF-33, 5-chloro-N,N-diethyl-4-methyl-2-propoxybenzenesulfonamide]",–,–,–,slowest kinetics,–,–
1.00 ±0.10,130 ± 20%,−0.19 ±0.03 nA/pF,–,> 29.9 µM,2 ± 1%,–,–,–,–,"CCOc1ccc(S(=O)(=O)N2CCCCCC2)c2ccccc12 [SF-31, 1-(4-ethoxynaphthalen-1-yl)sulfonylazepane]",−0.011 ±0.001,–,comparable to average current densities obtained from cells expressing the constitutively active varitint-waddler mutant isoform A419P,–,–,–
0.56 ±0.03,102 ± 22%,−0.07 ±0.01 nA/pF,–,> 29.9 µM,2 ± 1%,–,–,–,–,"COc1ccccc1C1CN=NC12CCCc1ccccc1C2=O (stereo not shown) [SF-61, 4-(2-methoxyphenyl)spiro[3,4-dihydropyrazole-5,8’-6,7-dihydro-5H-benzo[7]annulene]-9’-one]",–,–,–,–,–,–
1.15 ±0.06,151 ± 14%,−0.33 ±0.10 nA/pF,–,> 29.9 µM,6%,–,–,–,–,"CCOc1ccc(S(=O)(=O)NC(C)(C)C)cc1-c1nc(=O)c2c([nH]1)c(C(C)(C)C)nn2C [SN-1, N-tert-butyl-3-(3-tert-butyl-1-methyl-7-oxo-4H-pyrazolo[4,3-d]pyrimidin-5-yl)-4-ethoxybenzenesulfonamide]",0.005 ±0.004,–,comparable to average current densities obtained from cells expressing the constitutively active varitint-waddler mutant isoform A419P,–,–,–
